Test results published in PMC10013843 (Molecular psychiatry, 2022).

Experiments:
>30,000 proteins = experiment: Collective screening and target deconvolution; format: binding
[1] = target: kappa-opioid receptors, KOR (Rattus norvegicus, UniProt P34975); experiment: [^3H]U69,593 competition binding, rat brain membranes
[^14C]- = format: in vivo, rat; details: for % of the total radioactivity exposure through 72 hours: plasma; for plasma exposure AUC 0–72h: [^14C]-(2R,6R)-HNK 10 mg/kg i.v.
Summary of the method: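 Male and female rats received a single bolus IV dose of 14C-labelled test compound (10 mg/kg). Blood and plasma radioactivity was followed from 15 min to 120 h in males and to 72 h in females. […] Whole-body autoradiograms were taken at 30 min and 4 h.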

[2] = test system: cDNA libraries derived from human adult brain, human lung cancer cells, and human placenta; experiment: Yeast 3-hybrid screen, human cDNA libraries; details: lung cancer cell and placenta libraries
mGluR8 = mGluR8 (Homo sapiens, UniProt O00222); experiment: mGluR functional assay; format: biochemical
[3] = target: tropomyosin receptor kinase B (TrkB) (Homo sapiens, UniProt Q16620); experiment: Screening and target deconvolution experiments; format: binding
NMDA receptors = experiment: [^3H]MK-801 competition binding, rat brain membranes
HCN1 channel = target: T1, HCN1 channel (Homo sapiens, UniProt O60741); experiment: HCN1 channel functional interaction; format: biochemical
T1 sequence (O60741 1-890): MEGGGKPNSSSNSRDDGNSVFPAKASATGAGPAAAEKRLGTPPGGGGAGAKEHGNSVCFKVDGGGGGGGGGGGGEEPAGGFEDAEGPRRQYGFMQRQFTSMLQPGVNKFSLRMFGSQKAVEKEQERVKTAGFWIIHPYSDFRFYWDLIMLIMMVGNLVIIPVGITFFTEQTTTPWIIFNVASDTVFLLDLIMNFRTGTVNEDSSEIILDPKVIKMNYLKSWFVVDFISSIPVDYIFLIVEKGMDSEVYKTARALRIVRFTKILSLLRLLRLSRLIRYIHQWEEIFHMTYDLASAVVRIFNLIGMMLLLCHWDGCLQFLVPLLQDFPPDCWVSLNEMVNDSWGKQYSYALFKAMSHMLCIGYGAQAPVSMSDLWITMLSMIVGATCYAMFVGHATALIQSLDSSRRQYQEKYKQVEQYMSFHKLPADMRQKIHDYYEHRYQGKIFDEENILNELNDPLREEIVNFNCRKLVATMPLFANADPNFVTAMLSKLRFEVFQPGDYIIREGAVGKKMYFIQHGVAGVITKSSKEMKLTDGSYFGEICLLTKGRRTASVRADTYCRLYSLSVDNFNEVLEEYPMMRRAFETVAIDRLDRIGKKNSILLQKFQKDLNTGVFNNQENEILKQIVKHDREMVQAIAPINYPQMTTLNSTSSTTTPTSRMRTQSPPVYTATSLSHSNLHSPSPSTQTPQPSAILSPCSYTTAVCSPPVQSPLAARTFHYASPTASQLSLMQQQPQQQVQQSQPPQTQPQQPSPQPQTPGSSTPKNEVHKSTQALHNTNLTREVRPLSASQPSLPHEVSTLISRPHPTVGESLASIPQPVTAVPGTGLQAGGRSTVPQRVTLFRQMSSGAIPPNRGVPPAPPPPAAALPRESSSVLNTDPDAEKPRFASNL

rats = details: i.v. doses up to 160 mg/kg; cited from earlier work
[4] = after administration of antidepressant-like doses; cited from earlier work
mGluR2 = mGluR2 (Homo sapiens, UniProt Q14416); experiment: [^3H]LY341495 competition binding, recombinant receptor membranes; details: membranes expressing human recombinant mGluR2
opioid receptors = details: cited from earlier work
[5] = test system: >80 receptor and enzymatic binding sites; experiment: Receptor and enzyme competitive screen; details: 100 nM
Summary of the method: (§1)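 In an outsourced panel, membranes from stable cell lines expressing each receptor or enzyme were incubated with the target's radioligand, with or without test compound at 100 nM or 10 μM. A reference compound ran concurrently, and a specific agonist or antagonist defined nonspecific binding. Bound ligand was collected by vacuum filtration through presoaked glass-fibre filters, washed with ice-cold buffer and counted by scintillation.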

[6] = target: Neurokinin receptor (NK1) (Homo sapiens, UniProt P25103); experiment: Receptor and enzyme competitive screen; format: binding; details: 10 μM
Summary of the method: as §1

[7] = target: glucocorticoid receptor (GR) (Homo sapiens, UniProt P04150); experiment: Screening and target deconvolution experiments; format: binding
mGluR2/3 = experiment: mGluR functional assay; format: biochemical

## N[C@@]1(c2ccccc2Cl)CCC[C@@H](O)C1=O [(2R,6R)-HNK, (2R,6R)-hydroxynorketamine]
>30,000 proteins
  direct protein interactions, all screens together: failed to identify any (2R,6R)-HNK-protein interactions
[1]; concentrations up to 100 μM
  binding to opioid receptors (KOR): does not bind
[1]; rat brain membranes
  KOR binding, displacement of [^3H]U69,593: failed to displace
[^14C]-; female rats
  % of the total radioactivity exposure through 72 hours: 26.7%
  plasma exposure AUC 0–72h: 7090 ng eq·h/g
[^14C]-; male rats
  % of the total radioactivity exposure through 72 hours: 21.6%
  plasma exposure AUC 0–72h: 5330 ng eq·h/g
[2]
  high-confidence (2R,6R)-HNK-protein interactions: did not identify any positive high-confidence (2R,6R)-HNK-protein interactions
mGluR8
  effect in functional assay at mGluR8: no effects
[3]
  interaction with TrkB: failed to interact
NMDA receptors; concentrations up to 100 μM
  displacement of [^3H]MK-801 (NMDAR binding): no displacement
NMDA receptors; rat brain membranes
  displacement of [^3H]MK801 binding: failed to displace
HCN1 channel
  interaction with the HCN1 channel: neither (2R,6R)-HNK nor ketamine interacted
rats
  NMDAR-associated neurotoxicity: does not produce NMDAR-associated neurotoxicity
[4]
  concentration achieved in the brain: ~ 10 μM
mGluR2
  displacement of [^3H]LY341475: failed to displace
Opioid receptors
  functional properties at opioid receptors: inverse agonist properties
[5]
  hits in competitive screen: No hits
[6]
  binding of Substance P to NK1 in screen: increases binding of Substance P
[7]
  interaction with GR: failed to interact
mGluR2/3
  functional responses at mGluR2/3: did not affect
